In ChEMBL document CHEMBL1949565, “4-nitrobenzyloxycarbonyl derivatives of O(6)-benzylguanine as hypoxia-activated prodrug inhibitors of O(6)-alkylguanine-DNA alkyltransferase (AGT), which produces resistance to agents targeting the O-6 position of DNA guanine” (J Med Chem, 2011):
The source made the active and inactive calls. No cut-off for these calls is given here.

Experiments:
[1] = Prodrug activation assessed as formation of O6-benzylguanine in presence of Zn/EDTA
Outline: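 Each agent at 50 μM in 50 mM Tris-HCl, 10 mM EDTA, pH 7.0, was shaken briefly with about 4 mg/mL Zn dust at room temperature. After centrifugation, the supernatant was analysed by reverse-phase HPLC with UV detection at 280 nm.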

[2] = Prodrug activation assessed as formation of O6-benzylguanine under normoxic condition at 20 uM after 1 hr by HPLC analysis in presence of xanthine/xanthine oxidase
Outline: (§1)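 Test agent at 20 μM (from DMSO) in 100 mM potassium phosphate pH 7.4 at 37 °C, with either cytochrome P450 reductase plus 1 mM NADPH, or 0.16 units/mL xanthine oxidase plus 1 mM xanthine. Oxygen deficiency came from glucose oxidase/catalase with 10 mM glucose. Aerobic mixtures omitted glucose and were shaken as shallow layers in sealed flasks. Samples at 0 and 1 h were quenched with acetonitrile and analysed by HPLC.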

[3] = Prodrug activation assessed as formation of O6-benzylguanine under oxygen-deficient condition at 20 uM after 1 hr by HPLC analysis in presence of xanthine/xanthine oxidase; outline: as §1
[4] = Prodrug activation assessed as formation of O6-benzylguanine under normoxic condition at 20 uM after 1 hr by HPLC analysis in presence of NADPH:CYP450 reductase; assay type: ADME; outline: as §1
[5] = Prodrug activation assessed as formation of O6-benzylguanine under oxygen-deficient condition at 20 uM after 1 hr by HPLC analysis in presence of NADPH:CYP450 reductase; assay type: ADME; outline: as §1
Homo sapiens [6] = species on record: Homo sapiens; test: Inhibition of human recombinant AGT assessed as prevention of O6-(2-chloroethyl)guanine and N1,O6-ethanoguanine-DNA adduct repair at 50 uM after 30 mins by fluorescence assay
Outline: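 About 40 fmol purified recombinant human AGT in stabilization buffer (20 mM Tris-HCl, 1 mM EDTA, BSA 1 mg/mL, 0.1 mM DTT, L1210 DNA, pH 7.4) preincubated with inhibitor for 30 min at 37 °C. It was then incubated 30 min at 37 °C with L1210 DNA bearing O6-chloroethylguanine/N1,O6-ethanoguanine lesions (~50 fmol). Unrepaired lesions were converted to cross-links at 50 °C for 2–3 h. Cross-linking was read by Hoechst 33258 fluorescence before and after heat denaturation.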

DU-145 [7] = test: Prodrug activation in human DU145 cells assessed as formation of O6-benzylguanine under normoxic condition at 20 uM after 3 hrs by HPLC analysis; assay type: cell-based; conditions: du-145, 3 h
Outline: (§2)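 Cells at 10^7/mL with ~20 μM prodrug at 37 °C: EMT6 in DMEM with 10% FBS, DU145 in α-MEM with 10% FBS, each with 10 mM glucose. Normoxic suspensions were shaken as shallow layers in flasks. Oxygen-deficient incubations used sealed tubes with an extra 10 mM glucose, glucose oxidase 2 units/mL and catalase 120 units/mL. Samples at 0–3 h were acetonitrile-extracted and analysed by HPLC.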

EMT6 [8] = test: Prodrug activation in mouse EMT6 cells assessed as formation of O6-benzylguanine under normoxic condition at 20 uM after 3 hrs by HPLC analysis; assay type: cell-based; conditions: emt6, 3 h; outline: as §2
DU-145 [9] = test: Prodrug activation in human DU145 cells assessed as formation of O6-benzylguanine under oxygen-deficient condition at 20 uM after 3 hrs by HPLC analysis; assay type: cell-based; conditions: du-145, 3 h; outline: as §2
EMT6 [10] = test: Prodrug activation in mouse EMT6 cells assessed as formation of O6-benzylguanine under oxygen-deficient condition at 20 uM after 3 hrs by HPLC analysis; assay type: cell-based; conditions: emt6, 3 h; outline: as §2
DU-145 [11] = test: Inhibition of AGT-mediated potentiation of laromustine-induced cytotoxicity in human DU145 cells at 40 uM pretreated for 6 hrs prior laromustine addition measured after 24 hrs incubation under normoxic condition by clonogenic assay; assay type: functional, cell-based
Outline: (§3)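 DU145 monolayers seeded at 2.5 × 10^5 cells per flask and treated 3 days later. Pretreatment with prodrug for 6 h, then laromustine added in medium for 24 h at 37 °C; DMSO ≤ 0.05%. For oxygen deficiency, glucose oxidase 2 units/mL plus catalase 120 units/mL in high-glucose DMEM, with flasks nitrogen-flushed and sealed. Aerobic flasks were unsealed and lacked these enzymes. Colonies were crystal-violet stained after 10–14 days; plating in duplicate.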

DU-145 [12] = test: Inhibition of AGT-mediated potentiation of laromustine-induced cytotoxicity in human DU145 cells at 40 uM pretreated for 6 hrs prior laromustine addition measured after 24 hrs incubation under oxygen deficiency condition by clonogenic assay; assay type: functional, cell-based; outline: as §3
Homo sapiens [13] = species on record: Homo sapiens; test: Inhibition of human recombinant AGT assessed as prevention of O6-(2-chloroethyl)guanine and N1,O6-ethanoguanine-DNA adduct repair at 0.1 uM after 30 mins by fluorescence assay
Outline: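 Purified recombinant human AGT (~40 fmol) in stabilization buffer (20 mM Tris-HCl, 1 mM EDTA, 1 mg/mL BSA, 0.1 mM DTT, 2 μg/mL L1210 DNA, pH 7.4) preincubated with inhibitor 30 min, 37 °C. Then added to L1210 DNA substrate treated with a chloroethylating hydrazine (~50 fmol lesions), 30 min, 37 °C. Heated 50 °C 2–3 h. Cross-links quantified by Hoechst 33258 fluorescence before/after heat denaturation. Inhibition derived from remaining cross-link precursors.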

Structure (SMILES): CC(C)(OC(=O)Nc1nc(OCc2ccccc2)c2nc[nH]c2n1)c1ccc([N+](=O)[O-])cc1
- Drug degradation [1]: 54.8 %molar
- Drug metabolism [2]: < 0.05 µM
- Drug metabolism [3]: 14.8 µM
- Drug metabolism [4]: 0.1 µM
- Drug metabolism [5]: 13.9 µM
- inhibition (Homo sapiens [6]): < 1%
- Drug metabolism (DU-145 [7]): Not Active
- Drug metabolism (EMT6 [8]): Not Active
- Drug metabolism (DU-145 [9]): Active
- Drug metabolism (EMT6 [10]): Active
- inhibition (DU-145 [11]): inactive
- inhibition (DU-145 [12]): Active

Structure (SMILES): CC(OC(=O)Nc1nc(OCc2ccccc2)c2nc[nH]c2n1)c1ccc([N+](=O)[O-])cc1 (stereo unspecified)
- Drug degradation [1]: 35.4 %molar
- Drug metabolism [2]: < 0.05 µM
- Drug metabolism [3]: 11.6 µM
- Drug metabolism [4]: < 0.05 µM
- Drug metabolism [5]: 0.1 µM
- inhibition (Homo sapiens [6]): < 1%
- Drug metabolism (DU-145 [7]): Not Active
- Drug metabolism (EMT6 [8]): Not Active
- Drug metabolism (EMT6 [10]): Active

Structure (SMILES): O=C(Nc1nc(OCc2ccccc2)c2nc[nH]c2n1)OCc1ccc([N+](=O)[O-])cc1
- Drug degradation [1]: 4 %molar
- Drug metabolism [2]: < 0.05 µM
- Drug metabolism [3]: 2.8 µM
- Drug metabolism [4]: < 0.05 µM
- Drug metabolism [5]: < 0.05 µM
- inhibition (Homo sapiens [6]): < 1%
- Drug metabolism (DU-145 [7]): Not Active
- Drug metabolism (EMT6 [8]): Not Active
- Drug metabolism (EMT6 [10]): Active

Structure (SMILES): Nc1nc(OCc2ccccc2)c2nc[nH]c2n1
- inhibition (Homo sapiens [13]): 47%
